HCV core dimer: HCV core protein dimerization inhibition; TR-FRET GST/Flag-core106 dimerization, 1536-well; inhibition, % at 5 µM; actives 0.33% (n = 300,000); AID 1899;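 active means inhibition above the mean of all tested compounds plus 3 SD, set per screening campaign, cut at about 45% in these data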
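assay system = GST-tagged and Flag-tagged HCV core protein residues 1-106 | controls = unlabelled core106 and no-GST-core106 wells | incubation = compound-protein-antibody incubation 4 h at 22.5 °C | probe or stimulus = Eu donor and XL665 acceptor anti-tag antibodies | read-out = % inhibition based on acceptor/donor emission ratio | signal = TR-FRET 671 and 617 nm emission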
FID counter: fluorescent intercalator displacement, NS3 helicase counter-screen; AID 1845; DNA fluorescent intercalator displacement, fluorescence; actives 0.17% (n = 290,000); inhibition, % at 7.9 µM; in the data active means inhibition above about 37%;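 further: 0% = vehicle and 100% = reference compound; higher means more ethidium bromide displaced from hairpin DNA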
PABP1 MLLE inh: inhibitors of microRNA-mediated deadenylation, human PABP1 MLLE binding; GST-MLLE / FITC-PAM2 fluorescence polarization; inhibition, % at 20 µM; actives 0.36% (n = 360,000); in the data active means inhibition above about 35%, passing the limit was not always enough;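 further: plate controls were DMSO wells with GST-MLLE for no effect and wells lacking GST-MLLE protein for full effect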
eIF4H inh: inhibitors of RNA binding by human eIF4H. eIF4H fluorescence polarization binding assay. inhibition, % at 35 µM. actives 0.94% (n = 290,000);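 further: calls also rest on retests at 20 µM and on dose response follow-up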
HCV NS3 hel inh: HCV NS3 helicase inhibition; NS3 helicase DNA unwinding, Cy5 molecular beacon fluorescence; inhibition, % at 10.9 µM; actives 0.56% (n = 290,000);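 active means inhibition above the mean of all tested compounds plus 3 SD, set per campaign, cut at about 35% in these data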;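 further: 0% = DMSO wells and 100% = thioflavine S control wells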
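Assay system: hepatitis C virus NS3 helicase domain fragment enzyme. Also added: annealed dual-labelled DNA beacon duplex, ATP-started. Timing: 1 h reaction at 25 °C, ATP-initiated. Technique: Cy5 fluorescence at 0 and 60 min, beacon hairpin quenching. Evaluation: % inhibition of unwinding. Replication: one well per compound.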
PABP polyA inh: blocks human PABP binding to poly(A) RNA; P11940; fluorescence polarization; inhibition, % at 35 µM; actives 1% (n = 290,000);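 further: calls also rest on retests at 20 µM and on dose response follow-up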
Active calls of the source: *; ? = inconclusive; nt = no result given; + = active, no number; ! = not confirmed by another sample. A selection: hits, their analogues and other compounds. The true share with any hit is near 2%. Unless noted, how the calls were made is not given here.

SMILES	HCV core dimer	FID counter	PABP1 MLLE inh	eIF4H inh	HCV NS3 hel inh	PABP polyA inh
CCOC(=O)C1=CCN(S(=O)(=O)c2ccc(Br)cc2)C1c1cccc(C)c1 (centres undefined)	nt	nt	4.0	nt	nt	nt
Cc1csc(NC(=O)c2ccc(S(C)(=O)=O)cc2)n1	-10.2	3.1	-0.7	-4.2	4.0	-2.1
O=C(NC(=S)NC(CO)Cc1ccccc1)c1ccc(F)cc1 (centres undefined)	4.7	-19.5	33.3*	2.0	5.3	-3.1
C/C(=N\Nc1nc(-c2ccc(C)cc2C)cs1)c1cc2ccccc2oc1=O	51.1*	-5.2	8.8	10.3	7.3	12.5
O=C(CSc1nnc(SCc2ccccc2)s1)N/N=C/C=C/c1ccco1	25.9	-17.2	-101.8	93.9*	23.8	5.8
COC(=O)C1=C(C)NC(=O)/C1=C\c1cc(C)n(-c2ccc(F)cc2)c1C	-7.5	-14.4	5.1	30.3	-2.5	43.3
Cc1cc(C(=O)COC(=O)c2ccc(O)cc2)c(C)n1Cc1ccco1	11.4	-11.9	-15.3	73.7*	-3.4	+
CC1(C(=O)NNC(=O)c2ccc(=O)oc2)CC1Br (centres undefined)	0.8	-7.6	-7.5	82.0	18.1	83.2*
CC(=O)Nc1ccc(SC[C@H](Cc2ccccc2)N2CCN(CCc3ccccc3)CCC2=O)cc1	3.7	nt	29.6	-4.2	nt	-6.7
COC(=O)CSc1nc(SC)nc2c1sc1nc(-c3ccco3)c3c(c12)CC(C)(C)OC3	nt	nt	-10.7	nt	nt	nt
CNC(C)C(=O)NC(C(=O)NC(C)C(=O)Nc1cccc2ccccc12)C(C)C (centres undefined)	nt	nt	-4.5	nt	nt	nt
CCOC(=O)C1CCN(C(=O)Nc2ccc3nc(-c4ccco4)c(-c4ccco4)nc3c2)CC1	72.2*	-23.7	12.6	?	5.7	0.1
Oc1ccccc1C=Nc1cccc2ccccc12	-0.8	1.1	-5.5	12.3	4.8	15.5
COc1ccc(NC(=O)c2ccc3c(=O)n(Cc4ccco4)c(=S)[nH]c3c2)c(OC)c1	23.9	-0.1	-40.5	70.4*	4.3	14.0*
Clc1ccc(CSc2nnc(-c3cccnc3)n2Cc2ccco2)c(Cl)c1	48.2*	-35.1	-33.8	-13.5	11.3	-1.5
O=C(OCC(=O)N1CCCCCC1)c1cc(S(=O)(=O)N2CCOCC2)ccc1F	nt	nt	18.6	nt	nt	nt
O=C(COC(=O)C1CC1)Nc1ccc(Cl)cc1Cl	nt	nt	7.0	nt	nt	nt
O=C(/C=C/c1ccco1)Nc1cccc(S(=O)(=O)N2CCOCC2)c1	6.4	0.7	-13.5	-1.7	5.2	-2.3
O=C(CN1CCN(c2ccccc2O)CC1)Nc1ccc2c(c1)CCC2	6.1	-12.6	-6.6	2.2*	-17.4	86.8*
COc1ccc([C@@H]2CC(=O)[C@@H]3CN(S(=O)(=O)c4ccc(C)cc4)[C@H](c4ccccc4)C[C@@H]3N2S(=O)(=O)c2ccccc2)cc1	nt	nt	-12.2	nt	nt	nt
O=C(O)c1cccc(Cn2c(Cl)c(/C=N/NC(=O)c3cc4ccccc4cc3O)sc2=O)c1	13.3	-18.6	-118.2	102.4*	-5.5	81.5*
O=C(Nc1ccc(N2CCOCC2)cc1)c1ccc2nc(-c3ccco3)c(-c3ccco3)nc2c1	13.6	-5.3	12.4	15.3	8.9	-1.9
CCN(CC)CCSc1nc2ccccc2c(=S)n1-c1ccccc1	-3.5	44.7*	nt	2.7	-69.7	1.6
O=C(O)CCCN1C(=O)/C(=C\c2ccc(-c3nc4ccccc4s3)o2)SC1=S	12.2	-10.7	-98.6	96.1*	12.4	84.6*
Cc1cc(C)n2nc(SCc3cc(=O)oc4cc(O)ccc34)nc2n1	73.9*	-9.8	nt	?	3.3	45.7*
SMILES	HCV core dimer	FID counter	PABP1 MLLE inh	eIF4H inh	HCV NS3 hel inh	PABP polyA inh
CC(=O)Nc1cccc(NC(=O)CSc2n[nH]c(-c3ccccc3)n2)c1	nt	nt	-7.8	nt	nt	nt
Cc1ncc([N+](=O)[O-])n1CC(C)O (centres undefined)	-13.2	1.1	4.2	?	-4.8	3.9*!
Cc1cc(C)c2c(N)c(C(=O)NCC3CCCCC3)sc2n1	-2.2	-18.0	39.7*	-0.2	-1.8	13.9
Cc1nonc1C(=O)N/N=C/c1ccc([N+](=O)[O-])o1	-5.7	3.9	-0.4	89.1*	2.8	31.5*
CC[N+]1(CC(O)COC2CC(C)CC(C)(C)C2)CCOCC1 (centres undefined)	-4.8	2.4	-114.3	-1.7	-2.0	62.2*
Cn1c(=O)c(C(=O)COC(=O)c2cc(-c3ccco3)nc3ccccc23)c(N)n(CC2CC2)c1=O	57.0*	-25.1	nt	53.5	17.1	-12.6
CCn1c(O)c(C#N)c(C)cc1=O	0.0	-3.9	13.0	77.8*	5.5	45.9
COc1ccc(-c2csc(NC(=S)NC(=O)/C=C/c3ccco3)n2)cc1Br	24.8	-2.7	-13.6	11.7	5.9	-7.9
O=C(O)C1CCCCC1C(=O)Nc1nc(-c2ccc(Cl)s2)cs1 (centres undefined)	33.6	-20.8	25.5	76.5*	10.2	+
CN1CCC(NCCC(c2ccc(F)cc2)c2ccc(Cl)cc2)CC1 (centres undefined)	nt	42.0*	-0.9	12.8	-52.1	1.0
C=CCOn1c(=O)c(-c2cc3ccccc3o2)[n+]([O-])c2ccccc21	1.4	-0.7	1.4	58.1*	7.5	47.4*
Cc1cccc(COC(=O)C(Cc2ccccc2)NC(N)=O)c1 (centres undefined)	-6.5	-22.9	-14.6	-14.9	1.0	-3.7
CC(c1ccccc1)N1CCc2[nH]c(=S)[nH]c(=O)c2C1 (centres undefined)	-1.9	-3.7	38.5*	3.9	8.1	1.5
CCOC1=C2[C@@H](CN(S(=O)(=O)c3ccc(C)cc3)[C@H]2c2ccccc2Cl)[C@H]2C(=O)N(C(C)(C)C)C(=O)[C@H]2C1	nt	nt	-3.1	nt	nt	nt
COc1ccc(CC(=O)OCn2nnc3ccccc3c2=O)cc1	-5.1	-9.4	4.7	-3.3	9.0	-0.9
CCOC(=O)c1c(N)sc2c1CCS(=O)(=O)C2	-1.6	-5.2	38.9*	18.4	4.5	37.5
O=C(OCC(=O)N1CCN(C(=O)c2ccco2)CC1)c1cc(-c2ccc(Cl)c(Cl)c2Cl)nc2ccccc12	29.5	-3.4	-16.3	-1.5	-7.3	-6.8
Cc1ccc(CNC(=O)CSc2nccn(-c3ccc(C)c(F)c3)c2=O)cc1	0.8	nt	40.9*	nt	nt	nt
NS(=O)(=O)c1ccc(CNC(=O)Cc2cccs2)cc1	39.7	-5.7	-28.0	57.7*	33.1	15.6
Cc1ccc(C23CC4CC(CC(NC(=O)NCCN(C)C)(C4)C2)C3)cc1	-22.6	11.6	5.2	-12.3	-33.1	-4.9
CCCC(=O)N1CCC1(C)C(=O)NS(=O)(=O)c1cccc(Cl)c1 (centres undefined)	nt	nt	-7.2	nt	nt	nt
CCc1ccc(/C=C2/SC(=S)N(CCCC(=O)Nc3ccccc3C(=O)O)C2=O)cc1	1.6	-23.5	8.9	5.8	0.7	4.3
CC(=O)c1ccccc1OCc1ccc(S(=O)(=O)Cc2ccccc2)cc1	6.2	-33.0	-7.0	-8.9	-2.6	-3.2
CCCN(CC(=O)Nc1ccc(F)c(F)c1F)C(=O)C1=COCCO1	-5.2	nt	-84.3	nt	nt	nt
Nc1ccc(O)c2ccccc12	13.4	nt	nt	nt	nt	nt
S=c1nc[nH]c2c1sc1nc(N3CCOCC3)c3c(c12)CCCC3	61.1*	-8.9	-1.7	-5.5	15.1	-8.4
